Results on 4 molecules are retold here after PMC12166265 (Clinical Pharmacology and Therapeutics, 2025).

Where two headings read alike, the source gives them in different places.

By Cmax is commonly meant the peak of the concentration-time curve. In general, AUC refers to the area under the concentration-time curve, a measure of exposure. For orientation: AUC(0-t) means the area under the concentration-time curve up to a stated or last time point. Broadly, the AUC(0-inf) is total exposure, with the tail of the curve extrapolated. A low value points to low exposure. What is called CL/F is clearance divided by bioavailability, as obtained after extravascular dosing. The half-life is how long it takes for the measured level to halve. Read a high half-life as slow decline.

For series [1], the system named is BCRP. The settings on record: 14 healthy males, BMS-986371; cited from earlier work.
The test system of series [2] is ABCG2 p.Q141K variant. The class given is in vivo, human. The method in brief:
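Open-label fixed-sequence crossover in 11 healthy non-smoking adults aged 18–64. Single oral rosuvastatin 10 mg given after an overnight fast, with fasting continued 4 h. Heparinised venous plasma was stored at −70°C and analysed by LC–MS. ABCG2 c.421C>A was genotyped blind by PCR and Sanger sequencing. Nine CC and two CA subjects were compared at T = 0 h and by noncompartmental PK, using log-transformed geometric means and unpaired t-tests.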

The format of series [3] is in vivo, human. The settings on record: for Effect of eltrombopag administration on plasma concentrations (in words): eltrombopag 75 mg daily for 5 days.
[4] abbreviates: both, human, plasma, oral, 10 mg.
[5] abbreviates: both, human, plasma, oral, 10 mg, AUC0−4, rosuvastatin alone arm, geometric mean (90% CI).
[6] abbreviates: both, human, plasma, oral, AUC0−4, rosuvastatin + eltrombopag arm, geometric mean (90% CI).
Setting [7] is: human, in vivo, listed as rosuvastatin.
[8] abbreviates: rosuvastatin + eltrombopag arm, geometric mean (90% CI).
Where [9] appears, read: rosuvastatin alone arm, geometric mean (90% CI).

Take `Cc1cc2nc3c(=O)[nH]c(=O)nc-3n(C[C@H](O)[C@H](O)[C@H](O)CO)c2cc1C` [Riboflavin]: the “Increase in riboflavin AUC0−4” value in series [1] is on record as 1.25 fold. Further, in series [1], the “Increase in riboflavin AUC0−24” value was 1.14 fold. In series [1], the “Increase in riboflavin Cmax” value is listed as 1.11 fold. In series [2] (two p.Q141K (CA) vs nine REF (CC) individuals, T = 0 h), the “Baseline concentrations, heterozygous p.Q141K vs homozygous reference allele” value was “no association”. For the same molecule, the C0 at 0 h in series [3] (both, human, plasma, oral) was 2.79 ng/mL; in series [3] (setting [4]), 2.72 ng/mL. For the same molecule, the Cmax turned out to be 3.61 ng/mL in series [3] (both, human, plasma, oral) and 4.16 ng/mL in series [3] (setting [4]). This molecule also showed an exposure (AUC) in series [3] (setting [4]) of 11.7 ng·h/mL. The AUC(0-t) came to 10.6 ng·h/mL in series [3] (setting [5]); 65.9 ng·h/mL in series [3] (both, human, plasma, oral, 10 mg, AUC0−24, rosuvastatin alone arm, geometric mean (90% CI)); 10.6 ng·h/mL in series [3] (both, human, plasma, oral, 10 mg, mean riboflavin AUC0−4, fasted state, rosuvastatin alone arm); 10.2 ng·h/mL in series [3] (setting [6]); 65.6 ng·h/mL in series [3] (both, human, plasma, oral, AUC0−24, rosuvastatin + eltrombopag arm, geometric mean (90% CI)); 9.7 ng·h/mL in series [3] (both, human, plasma, oral, mean riboflavin AUC0−4, fasted state, in the presence of eltrombopag). In series [3], the “Effect of eltrombopag administration on plasma concentrations (in words)” value (from here on “Effect of eltrombopag administration”) was “did not lead to corresponding increases”.

In the case of `CC(C)c1nc(N(C)S(C)(=O)=O)nc(-c2ccc(F)cc2)c1/C=C/[C@@H](O)C[C@@H](O)CC(=O)O` [Rosuvastatin, reference compound], in series [2] (rosuvastatin 10 mg), the “AUC0–4, fold higher in p.Q141K variant vs reference allele” value is 2.9 fold; the “AUC0–INF, fold higher in p.Q141K variant vs reference allele” value is 2.6 fold; the “Cmax, fold higher in p.Q141K variant vs reference allele” value is on record as 2.4 fold. For the same molecule, in series [3] (both, human, plasma, oral), the total exposure AUC(0-inf) is 116 ng·h/mL, the apparent clearance CL/F was 19.7 mL/min/kg, the Cmax is 10.9 ng/mL and the half-life was 8.8 h. Further, in series [3] (setting [4]), the total exposure AUC(0-inf) was 69.1 ng·h/mL, the CL/F is 32.7 mL/min/kg, the highest level (Cmax) was 5.4 ng/mL and the half-life was 10.4 h. Further, in series [3] (setting [5]), the AUC(0-t) was 11.8 ng·h/mL. Moreover, in series [3] (setting [6]), the AUC(0-t) is 25 ng·h/mL. Also, in series [3] (human, in vivo), the “AUC0−4, geometric mean ratio (90% CI) of rosuvastatin + eltrombopag arm to rosuvastatin alone arm” value is 2.12 (1.71–2.62); P = 0.002; the “AUC0−INF, geometric mean ratio (90% CI) of rosuvastatin + eltrombopag arm to rosuvastatin alone arm” value is 1.80 (1.49–2.17); P = 0.002; the “CL/F/kg, geometric mean ratio (90% CI) of rosuvastatin + eltrombopag arm to rosuvastatin alone arm” value is given as 0.56 (0.46–0.67); P = 0.02; the “Cmax, geometric mean ratio (90% CI) of rosuvastatin + eltrombopag arm to rosuvastatin alone arm” value (“Cmax, geometric mean ratio (90% CI)” for short) is on record as 2.01 (1.59–2.53); P = 0.002. In addition, in series [3] (human, in vivo), the “T1/2, geometric mean ratio (90% CI) of rosuvastatin + eltrombopag arm to rosuvastatin alone arm” value is 0.88 (0.78–0.99); P = 0.13 and the “V/F/kg, geometric mean ratio (90% CI) of rosuvastatin + eltrombopag arm to rosuvastatin alone arm” value is 0.49 (0.38–0.63); P = 0.004. In series [3] (setting [7]), the “AUC0−4, geometric mean ratio (90% CI) of rosuvastatin + eltrombopag arm to rosuvastatin alone arm” value is given as 2.1; the “AUC0−INF, geometric mean ratio (90% CI) of rosuvastatin + eltrombopag arm to rosuvastatin alone arm” value stood at 1.8; the “Cmax, geometric mean ratio (90% CI)” value was “twofold”. In addition, in series [3] (rosuvastatin + eltrombopag arm), the Tmax is given as 4 (3.5–5) h. Further, in series [3] (setting [8]), the V/F/kg was 14.9 (11.5–17.8) L/kg. Moreover, in series [3] (rosuvastatin + eltrombopag arm, geometric mean (90% CI), listed as rosuvastatin), the V/F/kg is 14.9 L/kg. In series [3] (rosuvastatin alone arm), the Tmax is on record as 5 (1.5–5) h. In addition, the V/F/kg in series [3] (setting [9]) is 29.3 (22.8–37.7) L/kg. Moreover, the V/F/kg in series [3] (rosuvastatin alone arm, geometric mean (90% CI), listed as rosuvastatin) is 29.3 L/kg.

As for Coproporphyrin-I [CP‐I], the “Effect of eltrombopag administration” value in series [3] is reported as “no effect”. For the same molecule, in series [3] (human, in vivo), the “AUC0−24, geometric mean ratio (90% CI) of rosuvastatin + eltrombopag arm to rosuvastatin alone arm” value is reported as 0.96 (0.88–1.04); P = 0.50; the “C0, geometric mean ratio (90% CI) of rosuvastatin + eltrombopag arm to rosuvastatin alone arm” value is 0.90 (0.83–0.98); P = 0.05; the “Cmax, geometric mean ratio (90% CI)” value is 0.95 (0.88–1.03); P = 0.33. In addition, in series [3] (setting [8]), the “AUC0−24” value was 16.2 (14.2–18.4) nM*h, the C0 came to 0.74 nM and the Cmax amounted to 0.89 nM. For the same molecule, in series [3] (setting [9]), the “AUC0−24” value is listed as 16.9 (15.3–18.6) nM*h, the C0 is 0.81 nM and the highest level (Cmax) was 0.93 nM.

As to Coproporphyrin-III [CP‐III], the “Effect of eltrombopag administration” value in series [3] is recorded as “no effect”. Also, in series [3] (human, in vivo), the “AUC0−24, geometric mean ratio (90% CI) of rosuvastatin + eltrombopag arm to rosuvastatin alone arm” value was 0.93 (0.80–1.08); P = 0.44; the “C0, geometric mean ratio (90% CI) of rosuvastatin + eltrombopag arm to rosuvastatin alone arm” value was 0.75 (0.64–0.88); P = 0.01; the “Cmax, geometric mean ratio (90% CI)” value was 0.83 (0.70–0.98); P = 0.08. For the same molecule, in series [3] (setting [8]), the “AUC0−24” value is on record as 1.70 (1.46–1.99) nM*h, the C0 is 0.09 nM and the maximum concentration (Cmax) was 0.11 nM. Also, in series [3] (setting [9]), the “AUC0−24” value is 1.83 (1.60–2.09) nM*h, the C0 came to 0.12 nM and the Cmax amounted to 0.13 nM.
